Usually pKi stands for −log10 of the Ki, conventionally taken in molar units. Read a high pKi as a small Ki. By pEC50 is commonly meant the EC50 on a negative log10 scale, so that one unit is a factor of ten. A word on the pIC50: it is −log10 of the IC50, conventionally taken in molar units.

Assay [1] concerns the target T1, D(2) dopamine receptor (Homo sapiens, UniProt P14416). In words: Displacement of [3H] Spiperone from human D2L receptor expressed in CHO cells by competitive radioligand binding assay. It counts as cell-based. A general note: In a radioligand displacement assay an active substance lowers the binding of a labelled ligand.
Assay [2] addresses T1, D(2) dopamine receptor. Kind of assay: Displacement of [3H] Spiperone from human D2S receptor expressed in CHO cells by competitive radioligand binding assay. It counts as cell-based.
The target of a further assay is D(3) dopamine receptor (Homo sapiens, UniProt P35462). In words: Displacement of [3H] Spiperone from human D3 receptor expressed in CHO cells by competitive radioligand binding assay. It counts as cell-based.
Sequence of D(3) dopamine receptor (P35462 whole entry): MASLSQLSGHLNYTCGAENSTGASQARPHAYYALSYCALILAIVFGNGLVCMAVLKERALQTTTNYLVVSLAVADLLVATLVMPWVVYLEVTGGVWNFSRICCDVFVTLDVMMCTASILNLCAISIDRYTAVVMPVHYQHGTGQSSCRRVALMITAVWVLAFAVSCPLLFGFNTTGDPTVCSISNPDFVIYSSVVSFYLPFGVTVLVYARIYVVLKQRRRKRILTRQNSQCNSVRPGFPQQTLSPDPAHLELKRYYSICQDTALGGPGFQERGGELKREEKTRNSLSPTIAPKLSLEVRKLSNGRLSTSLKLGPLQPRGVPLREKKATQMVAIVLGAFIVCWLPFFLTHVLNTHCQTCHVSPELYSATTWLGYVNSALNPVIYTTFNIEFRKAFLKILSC
The target in assay [3] is T2, D(4) dopamine receptor (Homo sapiens, UniProt P21917).
T2 sequence (P21917 whole entry): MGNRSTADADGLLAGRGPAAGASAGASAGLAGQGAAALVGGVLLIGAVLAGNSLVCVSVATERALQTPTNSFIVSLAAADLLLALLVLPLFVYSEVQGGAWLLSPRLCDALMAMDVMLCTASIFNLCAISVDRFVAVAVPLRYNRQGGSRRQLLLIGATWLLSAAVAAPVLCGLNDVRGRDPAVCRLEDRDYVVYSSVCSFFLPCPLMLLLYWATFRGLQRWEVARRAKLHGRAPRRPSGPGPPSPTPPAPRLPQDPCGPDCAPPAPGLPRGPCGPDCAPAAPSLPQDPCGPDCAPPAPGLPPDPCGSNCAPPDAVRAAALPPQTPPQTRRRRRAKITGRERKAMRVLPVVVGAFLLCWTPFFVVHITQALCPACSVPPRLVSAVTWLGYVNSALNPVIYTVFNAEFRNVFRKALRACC
In words: Displacement of [3H] Spiperone from human D4.4 receptor expressed in CHO cells by competitive radioligand binding assay. It counts as cell-based.

Assay [4] is filed under the species Homo sapiens. Kind of assay: Selectivity index, ratio of Ki for displacement of [3H] Spiperone from human D2L receptor expressed in CHO cells to Ki for displacement of [3H] Spiperone from human D4.4 receptor expressed in CHO cells. It counts as cell-based. Summed up:
(§1)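 Competition binding against [3H]spiperone on membranes of CHO cells stably expressing cloned human D2L, D2S, D3 or D4.4 receptors. Ki from monophasic curve fits; mean ± SEM of three to seven experiments, each in triplicate. Selectivity calculated as Ki(D2L, D2S or D3) divided by Ki(D4.4).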

Assay [5] is filed under the species Homo sapiens. Kind of assay: Selectivity index, ratio of Ki for displacement of [3H] Spiperone from human D2S receptor expressed in CHO cells to Ki for displacement of [3H] Spiperone from human D4.4 receptor expressed in CHO cells. It counts as cell-based. Summed up:
as §1

Assay [6] is filed under the species Homo sapiens. Kind of assay: Selectivity index, ratio of Ki for displacement of [3H] Spiperone from human D3 receptor expressed in CHO cells to Ki for displacement of [3H] Spiperone from human D4.4 receptor expressed in CHO cells. It counts as cell-based. The gist of the method: as §1
The target of assay [7] is T2, D(4) dopamine receptor. Kind of assay: Agonist activity at human D4 receptor expressed in HEK293T cells co-expressing G-alphaqi assessed as accumulation of inositol monophosphate using d2-labelled IP1 conjugate incubated for 90 mins by HTRF assay. It counts as functional, cell-based. Background: TR-FRET usually uses a lanthanide donor and a delayed reading to cut background.

Assay [8] concerns the target T2, D(4) dopamine receptor. It counts as cell-based, HEK293.
The target in assay [9] is T2, D(4) dopamine receptor. In words: Antagonist activity at […] D4 receptor (unknown origin) expressed in HEK293 cells co-expressing beta-arrestin2 assessed as inhibition of quinpirole-induced beta-arrestin2 recruitment preincubated for 30 mins followed by quinpirole addition and further incubated for 6 hrs by Path-Hunter assay. It counts as cell-based. In general terms: Arrestin recruitment assays detect the binding of arrestin to an activated receptor.

pEC50, pIC50, pKi: −log10 of the molar value.

T1 sequence (P14416 whole entry): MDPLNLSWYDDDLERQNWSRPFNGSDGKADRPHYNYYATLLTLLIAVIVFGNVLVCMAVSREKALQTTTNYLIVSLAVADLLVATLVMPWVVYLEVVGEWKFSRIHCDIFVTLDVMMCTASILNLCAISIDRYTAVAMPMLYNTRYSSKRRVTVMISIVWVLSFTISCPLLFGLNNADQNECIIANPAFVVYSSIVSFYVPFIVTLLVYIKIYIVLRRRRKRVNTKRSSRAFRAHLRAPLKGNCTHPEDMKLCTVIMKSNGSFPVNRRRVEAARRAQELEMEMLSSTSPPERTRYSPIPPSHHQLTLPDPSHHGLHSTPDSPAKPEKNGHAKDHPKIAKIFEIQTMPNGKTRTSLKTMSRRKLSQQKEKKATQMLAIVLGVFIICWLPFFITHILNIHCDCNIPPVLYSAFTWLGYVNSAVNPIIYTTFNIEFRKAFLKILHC

For `COc1ccccc1N1CCN(CCCNC(=O)NN(Cc2ccccc2)c2ccc(F)cc2)CC1`, the pKi is 8.18 at D(2) dopamine receptor [1], 8.37 at D(2) dopamine receptor [2], 7.60 on D(3) dopamine receptor and 9.26 on D(4) dopamine receptor [3]. For the same compound, the Ratio Ki in the assay listed under Homo sapiens [4] came to 12; in the assay filed under Homo sapiens [5], 7.8; in the assay filed under Homo sapiens [6], 45. For the same compound, the pEC50 is 8.74 at D(4) dopamine receptor [7] and 6.47 on D(4) dopamine receptor [8]. In addition, the pIC50 on D(4) dopamine receptor [9] is 7.31.
As for `O=C(NCCN1CCN(c2ccc(Br)cc2)CC1)NN(Cc1ccccc1)c1ccccc1`, the pKi on D(2) dopamine receptor [1] was 6.41; at D(2) dopamine receptor [2], 6.37; on D(3) dopamine receptor it was 5.74; at D(4) dopamine receptor [3], 7.55. Moreover, the Ratio Ki in the assay listed under Homo sapiens [4] was determined as 14; in the assay filed under Homo sapiens [5], 15; in the assay filed under Homo sapiens [6] it was 64.
`O=C(NCCCN1CCN(c2ccc(Br)cc2)CC1)NN(Cc1ccc(F)cc1)c1ccccc1`: the pKi on D(2) dopamine receptor [1] was 6.10; on D(2) dopamine receptor [2] it was 6.21; on D(3) dopamine receptor, 5.85; on D(4) dopamine receptor [3] it was 7.34. Moreover, the Ratio Ki in the assay listed under Homo sapiens [4] was 17; in the assay filed under Homo sapiens [5] it was 13; in the assay listed under Homo sapiens [6], 30.
As to `COc1ccccc1N1CCN(CCCNC(=O)NN(Cc2ccc(C#N)cc2)c2ccc(Cl)cc2Cl)CC1`, the pKi was 6.82 at D(2) dopamine receptor [1], 7.03 at D(2) dopamine receptor [2], 6.55 on D(3) dopamine receptor and 7.92 at D(4) dopamine receptor [3]. Further, the Ratio Ki in the assay listed under Homo sapiens [4] was 13; in the assay filed under Homo sapiens [5], 7.8; in the assay filed under Homo sapiens [6], 23.
As for `COc1ccccc1N1CCN(CCCNC(=O)NN(Cc2ccc(F)cc2)c2ccc(F)cc2)CC1`, the pKi on D(2) dopamine receptor [1] was 7.11; on D(2) dopamine receptor [2], 7.52; on D(3) dopamine receptor it was 7.07; at D(4) dopamine receptor [3], 8.34. Also, the Ratio Ki in the assay filed under Homo sapiens [4] came to 17; in the assay filed under Homo sapiens [5] it was 6.5; in the assay filed under Homo sapiens [6], 18.
As for `COc1ccccc1N1CCN(CCCNC(=O)NN(Cc2ccc(-c3ccccc3)cc2)c2ccc(F)cc2)CC1`, the pKi on D(2) dopamine receptor [1] is 6.85; on D(2) dopamine receptor [2], 7.38; on D(3) dopamine receptor, 6.96; at D(4) dopamine receptor [3], 8.23. The Ratio Ki in the assay listed under Homo sapiens [4] came to 24; in the assay listed under Homo sapiens [5], 7.1; in the assay filed under Homo sapiens [6], 19.
`COc1ccccc1N1CCN(CCCNC(=O)NN(Cc2ccccc2)c2ccc(Br)cc2)CC1`: the negative-log Ki (pKi) on D(2) dopamine receptor [1] is 7.26; on D(2) dopamine receptor [2] it was 7.47; on D(3) dopamine receptor, 6.89; on D(4) dopamine receptor [3], 8.47. Besides, the Ratio Ki in the assay listed under Homo sapiens [4] came out at 16; in the assay listed under Homo sapiens [5], 10; in the assay filed under Homo sapiens [6], 38.
Consider `COc1ccccc1N1CCN(CCNC(=O)NN(Cc2ccccc2)c2ccc(F)cc2)CC1`, for which the pKi on D(2) dopamine receptor [1] was 7.00; on D(2) dopamine receptor [2] it was 7.15; at D(3) dopamine receptor, 6.15; at D(4) dopamine receptor [3], 8.05. In addition, the figures for the Ratio Ki in the assay listed under Homo sapiens [4], in the assay filed under Homo sapiens [5] and in the assay listed under Homo sapiens [6] were 11, 7.9 and 78, respectively.
Turning to `COc1ccc(N(Cc2cccc(OC)c2)NC(=O)NCCCN2CCN(c3ccccc3OC)CC2)cc1`, the pKi at D(2) dopamine receptor [1] is 6.82; at D(2) dopamine receptor [2], 6.96; at D(3) dopamine receptor it was 6.49; on D(4) dopamine receptor [3] it was 7.48. In addition, the figures for the Ratio Ki in the assay filed under Homo sapiens [4], in the assay filed under Homo sapiens [5] and in the assay listed under Homo sapiens [6] were 4.5, 3.3 and 9.7, respectively.
In the case of `COc1ccccc1N1CCN(CCCNC(=O)/N=N/c2ccc(F)cc2)CC1`, the pKi is 6.96 on D(2) dopamine receptor [1], 7.29 on D(2) dopamine receptor [2], 6.85 on D(3) dopamine receptor and 7.70 at D(4) dopamine receptor [3]. The Ratio Ki is 5.5 in the assay listed under Homo sapiens [4], 2.6 in the assay listed under Homo sapiens [5] and 7 in the assay listed under Homo sapiens [6].

Values taken from ChEMBL document CHEMBL4321823, “Benzyl Phenylsemicarbazides: A Chemistry-Driven Approach Leading to G Protein-Biased Dopamine D4 Receptor Agonists with High Subtype Selectivity” (J Med Chem, 2019).
